# Test results as given in ChEMBL document CHEMBL1156129, “Synthesis, structure-activity relationships, and characterization of novel nonsteroidal and selective androgen receptor modulators” (J Med Chem, 2009).
# Assays:
# [1] = Plasma concentration in Sprague-Dawley rat at 10 mg/kg, po after 60 mins; format: ADME, organism-based; design: dose 10 mg/kg, route oral
# [2] = Plasma concentration in Sprague-Dawley rat at 10 mg/kg, po after 120 mins; format: ADME, organism-based; design: dose 10 mg/kg, route oral
# [3] = Plasma concentration in Sprague-Dawley rat at 10 mg/kg, po after 360 mins; format: ADME, organism-based; design: dose 10 mg/kg, route oral
# [4] = Plasma concentration in Sprague-Dawley rat at 10 mg/kg, po after 480 mins; format: ADME, organism-based; design: dose 10 mg/kg, route oral
# [5] = AUC (8 hrs) in Sprague-Dawley rat at 1 mg/kg, iv; format: ADME, organism-based; design: time < 8 hr, dose 1 mg/kg, route intravenous; settings: plasma
# [6] = AUC (8 hrs) in Sprague-Dawley rat at 10 mg/kg, po; format: ADME, organism-based; design: time < 8 hr, dose 10 mg/kg, route oral; settings: plasma
# [7] = Cmax in Sprague-Dawley rat at 1 mg/kg, iv; format: ADME, organism-based; design: dose 1 mg/kg, route intravenous; settings: in vivo
# [8] = Half life in Sprague-Dawley rat at 1 mg/kg, iv; format: ADME, organism-based; design: dose 1 mg/kg, route intravenous; settings: in vivo
# [9] = Clearance in Sprague-Dawley rat at 1 mg/kg, iv; format: ADME, organism-based; design: dose 1 mg/kg, route intravenous; settings: in vivo
# [10] = AUC (0 to infinity) in Beagle […] at 10 mg/kg, po; format: ADME, organism-based, Canis lupus familiaris; design: time infinity, dose 10 mg/kg, route oral; settings: plasma
# [11] = Half life in Beagle dog at 1 mg/kg, iv; format: ADME, organism-based, Canis lupus familiaris; design: dose 1 mg/kg, route intravenous; settings: in vivo
# [12] = Oral bioavailability in Beagle […] at 10 mg/kg, po; format: ADME, organism-based, Canis lupus familiaris; settings: in vivo
# [13] = Plasma concentration in Beagle dog at 1 mg/kg, iv after 0.08 hrs; format: ADME, organism-based, Canis lupus familiaris; design: dose 1 mg/kg, route intravenous
# [14] = Plasma concentration in Beagle dog at 1 mg/kg, iv after 0.25 hrs; format: ADME, organism-based, Canis lupus familiaris; design: dose 1 mg/kg, route intravenous
# [15] = Plasma concentration in Beagle dog at 1 mg/kg, iv after 1 hrs; format: ADME, organism-based, Canis lupus familiaris; design: dose 1 mg/kg, route intravenous
# [16] = Plasma concentration in Beagle dog at 1 mg/kg, iv after 4 hrs; format: ADME, organism-based, Canis lupus familiaris; design: dose 1 mg/kg, route intravenous
# [17] = Plasma concentration in Beagle dog at 1 mg/kg, iv after 6 hrs; format: ADME, organism-based, Canis lupus familiaris; design: dose 1 mg/kg, route intravenous
# [18] = Plasma concentration in Beagle dog at 1 mg/kg, iv after 8 hrs; format: ADME, organism-based, Canis lupus familiaris; design: dose 1 mg/kg, route intravenous
# [19] = Plasma concentration in Beagle dog at 1 mg/kg, iv after 24 hrs; format: ADME, organism-based, Canis lupus familiaris; design: dose 1 mg/kg, route intravenous
# [20] = Plasma concentration in Beagle dog at 10 mg/kg, po after 0.25 hrs; format: ADME, organism-based, Canis lupus familiaris; design: dose 10 mg/kg, route oral
# [21] = Plasma concentration in Beagle dog at 10 mg/kg, po after 0.5 hrs; format: ADME, organism-based, Canis lupus familiaris; design: dose 10 mg/kg, route oral
# [22] = Plasma concentration in Beagle dog at 10 mg/kg, po after 1 hrs; format: ADME, organism-based, Canis lupus familiaris; design: dose 10 mg/kg, route oral
# [23] = Plasma concentration in Beagle dog at 10 mg/kg, po after 2 hrs; format: ADME, organism-based, Canis lupus familiaris; design: dose 10 mg/kg, route oral
# [24] = Plasma concentration in Beagle dog at 10 mg/kg, po after 4 hrs; format: ADME, organism-based, Canis lupus familiaris; design: dose 10 mg/kg, route oral
# [25] = Plasma concentration in Beagle dog at 10 mg/kg, po after 6 hrs; format: ADME, organism-based, Canis lupus familiaris; design: dose 10 mg/kg, route oral
# [26] = Plasma concentration in Beagle dog at 10 mg/kg, po after 8 hrs; format: ADME, organism-based, Canis lupus familiaris; design: dose 10 mg/kg, route oral
# [27] = Plasma concentration in Beagle dog at 10 mg/kg, po after 24 hrs; format: ADME, organism-based, Canis lupus familiaris; design: dose 10 mg/kg, route oral
# [28] = test system: Rattus norvegicus; assay: Androgenic effect in castrated rat prostate assessed as reversal at 0.3 to 3 mg/kg/day sc using osmotic pump after 14 days; format: functional, Prostate gland; settings: route subcutaneous
# Procedure, shortened: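 Orchiectomized male rats received compound by subcutaneous osmotic pump for 14 days at 0.1-3 (mg/kg)/day. […] Levator ani and ventral prostate were weighed after 2 weeks and compared with sham-operated vehicle-treated controls, expressed as reversal of ORX-induced atrophy.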
# [29] = molecular target: T1, Androgen receptor (Mus musculus, UniProt P19091); assay: Agonist activity at androgen receptor in mouse NIH3T3 cells transiently transfected with beta-galactosidase reporter gene assessed as cellular transformation by R-SAT assay
# T1 sequence (P19091 whole entry): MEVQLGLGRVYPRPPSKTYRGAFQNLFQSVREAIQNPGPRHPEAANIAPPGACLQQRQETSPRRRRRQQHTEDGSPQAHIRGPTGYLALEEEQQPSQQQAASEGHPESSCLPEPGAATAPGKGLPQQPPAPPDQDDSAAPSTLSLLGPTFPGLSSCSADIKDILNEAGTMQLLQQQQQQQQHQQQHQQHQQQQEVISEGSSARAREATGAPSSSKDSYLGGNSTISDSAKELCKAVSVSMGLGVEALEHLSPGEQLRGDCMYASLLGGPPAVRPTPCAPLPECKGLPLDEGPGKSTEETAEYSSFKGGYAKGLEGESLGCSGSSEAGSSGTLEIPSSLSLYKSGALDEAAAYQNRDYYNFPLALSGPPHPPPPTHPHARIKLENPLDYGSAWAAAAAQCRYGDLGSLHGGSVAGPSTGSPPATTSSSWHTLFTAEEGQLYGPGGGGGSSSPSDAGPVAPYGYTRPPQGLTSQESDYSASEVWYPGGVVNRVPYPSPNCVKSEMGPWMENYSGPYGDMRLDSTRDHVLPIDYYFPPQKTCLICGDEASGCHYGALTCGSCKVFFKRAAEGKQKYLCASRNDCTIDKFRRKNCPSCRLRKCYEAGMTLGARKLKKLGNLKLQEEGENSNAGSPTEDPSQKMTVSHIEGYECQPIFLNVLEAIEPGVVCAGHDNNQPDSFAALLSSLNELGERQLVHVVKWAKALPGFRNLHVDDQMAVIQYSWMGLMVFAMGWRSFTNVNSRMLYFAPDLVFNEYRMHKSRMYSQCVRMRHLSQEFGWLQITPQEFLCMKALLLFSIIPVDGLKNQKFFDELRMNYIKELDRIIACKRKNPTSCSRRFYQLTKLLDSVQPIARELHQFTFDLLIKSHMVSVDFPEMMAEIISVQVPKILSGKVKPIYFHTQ
# [30] = Agonist activity at androgen receptor LBD T877A mutant in mouse NIH3T3 cells transiently transfected with beta-galactosidase reporter gene assessed as cellular transformation by R-SAT assay relative to dihydrotestosterone; format: functional
# Procedure, shortened: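 AR expression vector transiently co-transfected (Polyfect) with β-galactosidase and coactivators SRC1, DRIP205 and GRIP1 into NIH-3T3 fibroblasts at 60-70% confluency. ONPG substrate added, absorbance read at 420 nm. EC50 from a hyperbolic fit. Mean ± SEM of three or more independent experiments.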
# [31] = Binding affinity to androgen receptor LBD T877A mutant in hamster DDT cells by scintillation counting; format: cell-based, Cricetinae
# [32] = test system: Liver microsomes; assay: Metabolic stability in human liver microsomes assessed as intrinsic clearance; format: ADME, Microsome
# [33] = Plasma concentration in Sprague-Dawley rat at 1 mg/kg, iv after 1 min; format: ADME, organism-based; design: dose 1 mg/kg, route intravenous
# [34] = Plasma concentration in Sprague-Dawley rat at 1 mg/kg, iv after 10 mins; format: ADME, organism-based; design: dose 1 mg/kg, route intravenous
# [35] = Plasma concentration in Sprague-Dawley rat at 1 mg/kg, iv after 60 mins; format: ADME, organism-based; design: dose 1 mg/kg, route intravenous
# [36] = Plasma concentration in Sprague-Dawley rat at 1 mg/kg, iv after 120 mins; format: ADME, organism-based; design: dose 1 mg/kg, route intravenous
# [37] = Plasma concentration in Sprague-Dawley rat at 1 mg/kg, iv after 360 mins; format: ADME, organism-based; design: dose 1 mg/kg, route intravenous
# [38] = Plasma concentration in Sprague-Dawley rat at 1 mg/kg, iv after 480 mins; format: ADME, organism-based; design: dose 1 mg/kg, route intravenous
# [39] = Oral bioavailability in dog; format: ADME, organism-based, Canis lupus familiaris; settings: in vivo
# [40] = Plasma concentration in Sprague-Dawley rat at 1 mg/kg, iv after 240 mins; format: ADME, organism-based; design: dose 1 mg/kg, route intravenous
# [41] = Cmax in Beagle dog at 1 mg/kg, iv; format: ADME, organism-based, Canis lupus familiaris; design: dose 1 mg/kg, route intravenous; settings: in vivo
# [42] = Cmax in Beagle dog at 10 mg/kg, po; format: ADME, organism-based, Canis lupus familiaris; design: dose 10 mg/kg, route oral; settings: in vivo
smiles,measurement,setting,value
Cc1c(N2[C@@H]3CC[C@H]2C[C@@](C)(O)C3)ccc(C#N)c1Cl,concentration at 1 h,[1],263 ng/mL
same,concentration at 2 h,[2],238 ng/mL
same,concentration at 6 h,[3],350 ng/mL
same,concentration at 8 h,[4],253 ng/mL
same,AUC at 8 h,[5],631 ng·h/mL
same,AUC at 8 h,[6],2370 ng·h/mL
same,Cmax,[7],882 ng/mL
same,half-life,[8],148 min
same,clearance,[9],24.4 mL/min/kg
same,AUC(0-inf),[10],2210 ng·h/mL
same,half-life,[11],126 min
same,bioavailability,[12],56%
same,concentration at 0.08 h,[13],357 ng/mL
same,concentration at 0.25 h,[14],231 ng/mL
same,concentration at 1 h,[15],89.3 ng/mL
same,concentration at 4 h,[16],18.5 ng/mL
same,concentration at 6 h,[17],9.5 ng/mL
same,concentration at 8 h,[18],5.5 ng/mL
same,concentration at 24 h,[19],0.3 ng/mL
same,concentration at 0.25 h,[20],835 ng/mL
same,concentration at 0.5 h,[21],592 ng/mL
same,concentration at 1 h,[22],408 ng/mL
same,concentration at 2 h,[23],270 ng/mL
same,concentration at 4 h,[24],159 ng/mL
same,concentration at 6 h,[25],104 ng/mL
same,concentration at 8 h,[26],60.6 ng/mL
same,concentration at 24 h,[27],3.2 ng/mL
same,Activity,[28],21%
same,EC50,[29],1 nM
same,Efficacy,[30],37%
same,pKi,[31],5.5
same,CL,[32],28 uL/ml.millig
same,concentration at 1 min,[33],824 ng/mL
same,concentration at 10 min,[34],447 ng/mL
same,concentration at 1 h,[35],137 ng/mL
same,concentration at 2 h,[36],74.3 ng/mL
same,concentration at 6 h,[37],23.5 ng/mL
same,concentration at 8 h,[38],14.9 ng/mL
same,bioavailability,[39],56%
same,concentration at 4 h,[40],45.4 ng/mL
same,Cmax,[41],357 ng/mL
same,Cmax,[42],835 ng/mL
